Assay outcomes as filed in PubChem BioAssay.
G6PDH counter – L. mesenteroides G6PDH inhibitors, counter-screen for G6PDH-coupled screening assays, biochemical, Leuconostoc mesenteroides enzyme | glucose-6-phosphate dehydrogenase [Leuconostoc mesenteroides] | Purified L. mesenteroides G6PDH, diaphorase/resazurin coupled fluorescence, 45 min | inhibition, % at 5 µM | 0.12% of 200,000 active | AID 1020, 2008; in the data active = inhibition above about 50%
Diaphorase inh – diaphorase inhibitors and chemical oxidizers, primary screen, counter-screen for diaphorase-coupled primary assays, biochemical, uHTS, resorufin fluorescence; 0.69% of 190,000 active; inhibition, % at 20 µM; AID 1217, 2008; diaphorase resazurin-to-resorufin fluorescence, NADH, 16 min; bacterial (C. kluyveri) enzyme, not human;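 active = primary screen inhibition at 20 µM above a set limit, cut at about 50% in these data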;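 also: plate controls were DMSO with full reaction for no effect and wells lacking NADH for full effect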
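System: Bacterial diaphorase enzyme (C. kluyveri) | Incubation: 16-min room-temperature incubation before reading | Benchmarks: No-NADH positive control and DMSO neutral control | Measured by: Resorufin fluorescence 544/590 nm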
PfGluPho inh – PfG6PD enzyme inhibitors, primary screen, biochemical, fluorescence intensity, uHTS; AID 504690, 2011; inhibition, % at 20 µM; 0.78% of 350,000 active; PfGluPho enzyme, NADPH resazurin-diaphorase fluorescence; glucose-6-phosphate dehydrogenase-6-phosphogluconolactonase (Plasmodium falciparum 3D7);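 active = inhibition reaching at least a set limit at 20 µM in the primary screen, cut at about 59% in these data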;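 also: 0% = DMSO wells with substrate and 100% = DMSO wells lacking glucose-6-phosphate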
HKDC1 inhibitor – HKDC1 hexokinase inhibitors, primary screen, biochemical, fluorescence, uHTS. Q2TB90. recombinant HKDC1, G6PDH/diaphorase resazurin coupled fluorescence. inhibition, % at 20 µM. 0.16% of 340,000 active;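 active = inhibition above about 35% when tested at 20 µM, limit read from the data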;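 also: plate controls were DMSO wells with enzyme for no effect and DMSO wells lacking enzyme for full effect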
Target sequence (Q2TB90 whole entry, looked up): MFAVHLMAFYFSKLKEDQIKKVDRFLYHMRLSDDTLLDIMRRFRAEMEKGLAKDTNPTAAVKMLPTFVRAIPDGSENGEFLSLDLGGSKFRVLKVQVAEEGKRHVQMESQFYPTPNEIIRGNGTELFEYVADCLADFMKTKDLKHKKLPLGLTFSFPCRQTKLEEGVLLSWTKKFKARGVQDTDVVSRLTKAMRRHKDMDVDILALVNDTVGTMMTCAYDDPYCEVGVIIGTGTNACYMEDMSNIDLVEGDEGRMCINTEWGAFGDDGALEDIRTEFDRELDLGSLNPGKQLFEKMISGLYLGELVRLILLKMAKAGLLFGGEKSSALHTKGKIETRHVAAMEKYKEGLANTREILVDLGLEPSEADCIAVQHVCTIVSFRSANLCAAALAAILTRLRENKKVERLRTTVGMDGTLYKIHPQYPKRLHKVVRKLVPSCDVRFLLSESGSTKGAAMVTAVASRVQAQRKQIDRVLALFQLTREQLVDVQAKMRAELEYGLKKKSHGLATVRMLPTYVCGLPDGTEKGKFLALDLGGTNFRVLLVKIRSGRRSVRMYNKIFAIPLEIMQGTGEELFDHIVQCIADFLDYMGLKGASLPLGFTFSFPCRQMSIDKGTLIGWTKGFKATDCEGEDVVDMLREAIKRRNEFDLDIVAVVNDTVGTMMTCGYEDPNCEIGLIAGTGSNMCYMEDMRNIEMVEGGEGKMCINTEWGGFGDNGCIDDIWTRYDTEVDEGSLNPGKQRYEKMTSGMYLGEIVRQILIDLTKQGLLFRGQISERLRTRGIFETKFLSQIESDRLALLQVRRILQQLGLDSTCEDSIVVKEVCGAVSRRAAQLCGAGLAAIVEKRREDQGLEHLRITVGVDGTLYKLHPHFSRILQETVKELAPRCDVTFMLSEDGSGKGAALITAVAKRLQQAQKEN
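Test system: recombinant HKDC1 (HK5) hexokinase enzyme, produced in-house; Amount: enzyme 5 µg/mL final; Buffer or medium: Tris pH 8.0 buffer with MgCl2, Tween-20, BSA, BME; Reagent: glucose and ATP substrates; Doses: 20 µM test compound, 1% DMSO; Incubation: 90 min reaction incubation at room temperature, dark; Detection: resorufin fluorescence at 613 nm.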
HKDC1 act conf2 – HKDC1 hexokinase activators, confirmation, biochemical, single concentration; AID 504708, 2011; recombinant HKDC1, G6PDH/diaphorase resazurin fluorescence; hits give low values; inhibition, % at 20 µM; 14% of 740 active; shares compounds with HKDC1 inhibitor;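 active = inhibition at or below a set negative limit, negative inhibition meaning the enzyme was activated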
Numbers without * were called inactive; / = not tested or not shown. The list is not random: actives were taken first. Their share in the collection is about 1.3%.

SMILES	G6PDH counter	Diaphorase inh	PfGluPho inh	HKDC1 inhibitor	HKDC1 act conf2
N=C1/C(=C\c2coc3ccccc3c2=O)C(=O)N=C2SC(c3ccncc3)=NN12	/	/	8	45*	32
COC(=O)C(NC(=O)c1ccccc1C(=O)O)c1ccc2ccccc2c1 (configuration not stated)	/	/	-12	3	/
Cc1ccc(-n2c(O)c(C=Nc3ccccc3-c3n[nH]c(=S)[nH]c3=O)c3ccccc3c2=O)c(C)c1	-1	72*	35	0	/
COc1cc(/C=N/Nc2ccc(Cl)c(C(=O)O)c2)ccc1OC(=O)c1ccccc1F	/	/	-7	-3	/
O=[N+]([O-])c1cc2oc3c(c2c(C=NCc2ccccc2)c1O)CCCC3	2	29	22	7	/
CSc1nc(N)nc2c1ncn2CC(=O)N[C@H](C)c1cccc2ccccc12	/	/	-67	-55	-74*
Oc1cc(-c2ccccc2)c2ccccc2c1	39	84*	101*	27	-6
Cc1ccc(NS(=O)(=O)c2cccc3cccnc23)cc1Cl	/	/	28	10	/
O=C(CNC(=O)/C=C/c1ccco1)N=Nc1c(O)[nH]c2ccccc12	/	/	28	51*	39
Cc1cccc2c(N=NC(=O)c3ccc(NS(=O)(=O)c4cccs4)cc3)c(O)[nH]c12	/	/	59	36*	63
COC(=O)C(C)Sc1ncnc2c1nnn2-c1ccc(F)cc1 (configuration not stated)	3	16	-13	-7	/
Cc1ccccc1OCC(=O)OCC(=O)NC1CC1	/	/	3	-1	/
COc1ccc(-n2c(C)cc(C(=O)CCl)c2C)cc1	2	13	-3	35*	34
C/C(=N\NC(=O)c1cc(C2CC2)nc2ccccc12)c1ccc(O)cc1O	/	/	-20	-44	-6
Cc1ccc(N=Nc2ccc(O)c3ncccc23)cc1C	9	14	-20	-43	-40*
Oc1c(Br)cc(Br)cc1/C=N/c1nc2c(s1)CCCC2	/	/	80*	37*	-2
Cc1ccc(/C=C/C(=O)c2ccc([N+](=O)[O-])o2)cc1	/	/	36	46*	19
Cc1cccc(NC(=O)c2cc(-c3ccc(C)c(C)c3O)n[nH]2)c1	/	/	-6	1	/
COc1cccc(C(=O)Nc2ccc(NC(=O)C3CC=CCC3C(=O)O)cc2)c1 (configuration not stated)	/	/	-26	1	/
C#CCOCCOCCOCCNc1nc(N2CCN(C(=O)CCCCCCCCCCNC(=O)Cn3cc(CCCCCN)nn3)CC2)nc(N2CCN(C(=O)CCCCCCCCCCNC(=O)[C@H]([C@@H](C)CC)n3cc(CCCCCN)nn3)CC2)n1	/	/	66*	-14	/
O=C(Oc1cccc2cccnc12)c1cccc([N+](=O)[O-])c1	59*	34	8	6	/
COc1cc(C2Nc3ccc4ccccc4c3C3=C2C(=O)CC(C)(C)C3)ccc1OC(C)C(=O)O (configuration not stated)	/	/	12	7	/
O=C(Cn1cnc2c(nnn2Cc2ccccc2)c1=O)Nc1ccc2c(c1)OCCO2	/	/	-3	1	/
Cc1ccccc1NC(=S)N/N=C/c1ccc(O)cc1O	/	/	-23	-42	-12
O=S(=O)(c1ccc(SCCOc2ccc(Cl)cc2)nc1)N1CCCC1	/	/	12	0	/
SMILES	G6PDH counter	Diaphorase inh	PfGluPho inh	HKDC1 inhibitor	HKDC1 act conf2
COc1ccc(C)cc1NC(=O)CN1CCCN(S(=O)(=O)c2ccc(Br)cc2)CC1	/	/	22	0	/
O=c1[nH][nH]c2c(N=Cc3ccccc3O)ccc(F)c12	/	/	54	38*	25
CNC(=O)c1sc(=S)n(-c2ccc(OC)cc2)c1N	3	15	-19	-4	/
O=c1oc2ccccc2n1Cc1cccc(C(F)(F)F)c1	/	/	-7	-3	/
COc1ccc(OC)c2[nH]c(=O)c(CCNC(=O)c3ccc(S(=O)(=O)N4CCCC4)cc3)cc12	5	51*	14	33	32
CCc1ccccc1NC(=O)C1=CN2CCS(=O)(=O)N=C2C=C1	/	/	-6	-3	/
COc1cc(OC)c(CN2CCCN(C)CC2)cc1Br	/	/	-3	-4	/
Nn1cnnc1N/N=C/c1cc(Br)cc(Br)c1O	32	50*	38	-52	-32*
O=C(CNC(=O)c1cccs1)c1ccc([N+](=O)[O-])cc1	7	12	0	-4	/
O=C(c1cc(-c2ccco2)nc2ccccc12)N1CCCC(C(F)(F)F)C1 (configuration not stated)	/	/	5	11	/
COc1ccc(N(CCCN2C(=O)c3cccc4cccc(c34)C2=O)C(=O)c2cccnc2)cc1	8	58*	8	36*	23
CSc1ccc(NS(=O)(=O)c2ccc(-n3cnnn3)cc2)cc1	/	/	-16	3	/
Cc1ccccc1OCCCN1C(=O)C(=O)c2cccc(C)c21	-4	15	36	37*	-6
NS(=O)(=O)c1cc(Br)c2c(c1)S(=O)(=O)NCN2	/	/	0	/	/
O=C(N/N=C/c1cn(-c2ccccc2)nc1-c1cccs1)c1ccncc1	-3	10	-14	-5	/
CC1=C(C(=O)OCc2ccccc2)C(c2ccccc2Br)NC(=O)N1 (configuration not stated)	/	/	13	0	/
Cc1ccc(C(=O)CSc2n[nH]c(-c3ccco3)n2)cc1C	9	54*	10	31	31
Oc1cc(CNC2CCCCC2)c(O)cc1CNC1CCCCC1	/	/	81*	34	32
CN(C(=O)CSc1nnc(-c2ccco2)n1C)C1CCCCC1	/	/	-14	-5	/
O=S(=O)(c1cc(Cl)cc(Cl)c1O)N1CCC2(CC1)OCCO2	/	/	-24	34	-12
